Assay results as given in ChEMBL document CHEMBL1149129, “Design and synthesis of 3'- and 5'-O-(3-benzenesulfonylfuroxan-4-yl)-2'-deoxyuridines: biological evaluation as hybrid nitric oxide donor-nucleoside anticancer agents” (2004).

What was measured:
[1] = test system: KBALB-STK; assay: In vitro cell cytotoxicity was determined against KBALB-STK cell line; assay type: functional; conditions: Mus musculus
Summary of the method: (§1)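 Murine KBALB or KBALB-STK cells, or Hs578Bst human fibroblasts, were grown in complete DMEM with 10% FBS and seeded at 8×10^2 cells/well. After 24 h at 37 °C in 5% CO2, compound in medium was added for 3 days. MTT was added for 4 h, formazan dissolved in DMSO, and blank-corrected A540 read. CC50 is 50% of control A540 (mean, n = 6).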

[2] = test system: 143B; assay: In vitro cell cytotoxicity was determined against 143B-LTK cell line; assay type: functional; conditions: Homo sapiens
Summary of the method: (§2)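 Human 143B or 143B-LTK cells were grown in complete MEME with 10% FBS and seeded at 8×10^2 cells/well. After 24 h at 37 °C in 5% CO2, compound in medium was added and cells were incubated 3 days. Viability was read by MTT (4 h), with formazan dissolved in DMSO and A540 corrected for blanks. CC50 is the concentration cutting A540 to 50% of control (mean, n = 6).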

[3] = test system: EMT6; assay: In vitro cell cytotoxicity was determined against EMT-6 cell line; assay type: functional; conditions: Mus musculus
Summary of the method: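 Murine EMT-6 cells in complete Waymouth medium with 12.5% FBS were plated at 8×10^2 cells/well and preincubated 24 h (37 °C, 5% CO2). Compound in medium was then given for 3 days. MTT reduction was measured over 4 h, with DMSO solubilization and blank-corrected absorbance at 540 nm. CC50 is the concentration reducing A540 to 50% of control (mean, n = 6).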

[4] = test system: 143B; assay: In vitro cell cytotoxicity was determined against 143B cell line; assay type: functional; conditions: Homo sapiens; summary of the method: as §2
[5] = test system: KBALB cell line; assay: In vitro cell cytotoxicity was determined against KBALB cell line; assay type: functional; conditions: Mus musculus; summary of the method: as §1
[6] = In vitro percent nitric oxide released from the test compound was determined as the percent of nitrite (NO2-) produced in the present of L-cysteine in Phosphate buffer saline at 1 hr; assay type: functional
Summary of the method: (§3)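 Equal volumes of 0.2 mM compound and freshly prepared 3.6 mM L-cysteine, each in 0.1 M phosphate buffer, pH 7.4, were mixed and incubated at 37 °C for 1 or 16 h in the absence of air. After 10 min air exposure at 25 °C, an equal volume of Griess reagent was added and A540 read after 10 min. Nitrite was quantified against a 0–100 µM NaNO2 curve (±SEM, n = 3).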

[7] = In vitro percent nitric oxide released from the test compound was determined as the percent of nitrite (NO2-) produced in the present of L-cysteine in Phosphate buffer saline at 16 hr; assay type: functional; summary of the method: as §3
[8] = In vitro percent nitric oxide released from the test compound was determined as the percent of nitrite (NO2-) produced in phosphate buffered saline at 1 hr; assay type: functional
Summary of the method: (§4)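 Compound (2 mM solution) in 0.1 M phosphate buffer, pH 7.4, without L-cysteine was incubated at 37 °C for 1 or 16 h in the absence of air. It was then exposed to air for 10 min at 25 °C and mixed with an equal volume of Griess reagent (sulfanilamide/N-naphthylethylenediamine). A540 was read after 10 min. Percent NO, as nitrite, came from a 0–100 µM sodium nitrite standard curve (±SEM, n = 3).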

[9] = test system: Hs578Bst (Homo sapiens); assay: In vitro cell cytotoxicity was determined against Hs 578.Bst cell line
[10] = In vitro percent nitric oxide released from the test compound was determined as the percent of nitrite (NO2-) produced in phosphate buffered saline at 16 hr; assay type: functional; summary of the method: as §4

SMILES	CC50 [1] [nM]	CC50 [2] [µM]	CC50 [3] [nM]	CC50 [4] [µM]	CC50 [5] [nM]	NO release [6] [%]	NO release [7] [%]	NO release [8] [%]	CC50 [9] [µM]	NO release [10] [%]
O=c1[nH]c(=O)n([C@H]2C[C@H](O)[C@@H](CO)O2)cc1I [IDOXURIDINE]	0.088	100	0.009	90	0.06	–	–	–	–	–
O=c1[nH]c(=O)n([C@H]2C[C@H](O)[C@@H](COc3no[n+]([O-])c3S(=O)(=O)c3ccccc3)O2)cc1I	920	0.71	1000	0.54	920	28.3	71.9	9.8	0.8	9.9
O=c1[nH]c(=O)n([C@H]2C[C@H](Oc3no[n+]([O-])c3S(=O)(=O)c3ccccc3)[C@@H](CO)O2)cc1I	400	1.3	80	0.56	380	39.8	74.8	1.2	0.8	0.4
Cc1cn([C@H]2C[C@H](Oc3no[n+]([O-])c3S(=O)(=O)c3ccccc3)[C@@H](CO)O2)c(=O)[nH]c1=O	1000	0.88	2400	0.72	560	39.5	77.3	1.4	2	0.4
Cc1cn([C@H]2C[C@H](O)[C@@H](COc3no[n+]([O-])c3S(=O)(=O)c3ccccc3)O2)c(=O)[nH]c1=O	4800	5.6	2000	3.6	2800	20.9	36.8	2.2	6.8	2.2
O=[N+]([O-])O[C@H]1CO[C@H]2[C@@H]1OC[C@H]2O[N+](=O)[O-] [ISOSORBIDE DINITRATE]	10000	7400	380000	7000	97000	1.9	2.6	3.5	–	24
O=c1[nH]c(=O)n([C@H]2C[C@H](Oc3no[n+]([O-])c3S(=O)(=O)c3ccccc3)[C@@H](CO)O2)cc1C(F)(F)F	2000	0.48	880	0.52	3200	48.3	78.5	0.3	4.4	0.4
COc1no[n+]([O-])c1S(=O)(=O)c1ccccc1	440	0.32	560	0.07	480	12.3	44.8	1.1	0.68	1
O=S(=O)(c1ccccc1)c1no[n+]([O-])c1S(=O)(=O)c1ccccc1	600	0.028	100	0.04	520	22.7	38.8	0.2	0.1	0.4
O=c1[nH]c(=O)n([C@H]2C[C@H](O)[C@@H](CO)O2)cc1F [FLOXURIDINE]	100000	–	–	–	95000	–	–	–	–	–
Cc1cn([C@H]2C[C@H](O)[C@@H](CO)O2)c(=O)[nH]c1=O [DOXRIBTIMINE]	650000	700	–	600	970000	–	–	–	–	–
O=c1ccn([C@H]2C[C@H](O)[C@@H](COc3no[n+]([O-])c3S(=O)(=O)c3ccccc3)O2)c(=O)[nH]1	5400	6.3	750	3.3	4600	46	77.9	1.5	4.8	0.2
O=c1[nH]c(=O)n([C@H]2C[C@H](O)[C@@H](COc3no[n+]([O-])c3S(=O)(=O)c3ccccc3)O2)cc1F	60	2	60	3.2	48	41.6	68.7	0.8	0.076	0.7
O=c1ccn([C@H]2C[C@H](Oc3no[n+]([O-])c3S(=O)(=O)c3ccccc3)[C@@H](CO)O2)c(=O)[nH]1	1700	2.9	80	0.96	790	45.6	85.8	0.9	4.8	0.2
O=c1[nH]c(=O)n([C@H]2C[C@H](Oc3no[n+]([O-])c3S(=O)(=O)c3ccccc3)[C@@H](CO)O2)cc1F	840	0.84	2000	0.24	2000	41.5	73.9	0.4	4.4	0.2
